In paper PMC3776227 (Biochemical Pharmacology, 2013):

What was measured:
[1] = system: C57BL/6N mice; test: Elevated Plus Maze Test; assay type: in vivo
How it was run: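 Test compound or vehicle (saline, 10% DMSO, 3% Tween 80, pH 7.4) was injected i.p. into male C57BL/6N mice (3–6 months) 30 min before a 5-min elevated plus maze trial. The maze stood 1 m high with 30 × 5 cm arms and 20 cm closed-arm walls, lit at 180 lx. Mice started in the centre facing an open arm; scoring was automated by video. ≥9 mice; ANOVA with Bonferroni.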

[2] = target: T1, α3β2 GABAA receptors (Rattus norvegicus, UniProt P20236+P63138); test: Shift of the GABA concentration-response curve by 100 μM compound; assay type: cell-based; conditions: enhancement not significant (p > 0.05)
[3] = system: C57BL/6N mice; test: Seizure threshold, pentylentetrazole; assay type: in vivo; conditions: for Seizure threshold (PTZ dose): 30 min before PTZ, control 39.4 ± 2.8
[4] = target: α1β3 GABAA receptors (Rattus norvegicus, UniProt P62813+P63079); test: IGABA modulation, two-microelectrode voltage clamp, Xenopus oocytes, α1β3; assay type: cell-based
How it was run: (§1)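 Rat GABAA subunit cRNAs were injected into stage V–VI Xenopus oocytes (10–50 nl, about 300–3000 pg/nl): α1β1 at 3:1, other αβ pairs at 1:1, and γ2S-containing receptors at α:β:γ 1:1:10. Oocytes were kept 24–48 h at 18 °C in ND96 with penicillin/streptomycin. Two-electrode voltage clamp was run at −70 mV in HEPES-buffered bath (pH 7,4).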

[5] = target: T1, α3β2 GABAA receptors; test: IGABA modulation, two-microelectrode voltage clamp, Xenopus oocytes, α3β2; assay type: cell-based
How it was run: as §1

[6] = target: α1β2 GABAA receptors (Rattus norvegicus, UniProt P62813+P63138); test: IGABA modulation, two-microelectrode voltage clamp, Xenopus oocytes, α1β2; assay type: cell-based
How it was run: as §1

[7] = system: C57BL/6N mice; test: Open Field Test; assay type: in vivo
How it was run: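 Male C57BL/6N mice (3–6 months) were dosed i.p. with test compound or vehicle (saline, 10% DMSO, 3% Tween 80, pH 7.4) 30 min before testing. Ambulation was tracked by infrared for 10 min in a 50 × 50 × 50 cm box at 150 lx, starting in the centre. Zones: border ≤8 cm from wall, centre 20 × 20 cm. ≥8 mice; ANOVA with Bonferroni.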

[8] = target: α2β2 GABAA receptors (Rattus norvegicus, UniProt P23576+P63138); test: IGABA modulation, two-microelectrode voltage clamp, Xenopus oocytes, α2β2; assay type: cell-based
How it was run: as §1

[9] = target: α1β1 GABAA receptors (Rattus norvegicus, UniProt P15431+P62813); test: IGABA modulation, two-microelectrode voltage clamp, Xenopus oocytes, α1β1; assay type: cell-based
How it was run: as §1

[10] = target: α1β2γ2S GABAA receptors (Rattus norvegicus, UniProt P62813+P63138); conditions: piperine data taken from the literature; cited from earlier work
[11] = system: GABAA receptors; test: Direct activation of GABAA receptors in the absence of GABA; assay type: cell-based, rat; conditions: up to 300 μM, no GABA
[12] = target: α5β2 GABAA receptors (Rattus norvegicus, UniProt P19969+P63138); test: IGABA modulation, two-microelectrode voltage clamp, Xenopus oocytes, α5β2; assay type: cell-based
How it was run: as §1

[13] = system: C57BL/6N mice; test: Measurement of body temperature; assay type: in vivo; conditions: 3 h after injection, control 36.10 ± 0.10 °C
[14] = target: TRPV1 channels (Rattus norvegicus, UniProt O35433); test: TRPV1 activation, two-microelectrode voltage clamp, Xenopus oocytes; assay type: cell-based
How it was run: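 Rat TRPV1 cRNA was injected into Xenopus oocytes, which were stored 24–48 h at 18 °C. Two-electrode voltage clamp was run at −60 mV. Test compound (3–300 μM) was applied by fast perfusion. Peak inward current was normalised to a preceding 300 μM control response to the parent test compound in the same cell. Hill fit; n = 3–10 cells.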

[15] = read-out: Maximum stimulation of IGABA at EC3–7

Sequence of TRPV1 channels (O35433 whole entry, the tested form may be a part): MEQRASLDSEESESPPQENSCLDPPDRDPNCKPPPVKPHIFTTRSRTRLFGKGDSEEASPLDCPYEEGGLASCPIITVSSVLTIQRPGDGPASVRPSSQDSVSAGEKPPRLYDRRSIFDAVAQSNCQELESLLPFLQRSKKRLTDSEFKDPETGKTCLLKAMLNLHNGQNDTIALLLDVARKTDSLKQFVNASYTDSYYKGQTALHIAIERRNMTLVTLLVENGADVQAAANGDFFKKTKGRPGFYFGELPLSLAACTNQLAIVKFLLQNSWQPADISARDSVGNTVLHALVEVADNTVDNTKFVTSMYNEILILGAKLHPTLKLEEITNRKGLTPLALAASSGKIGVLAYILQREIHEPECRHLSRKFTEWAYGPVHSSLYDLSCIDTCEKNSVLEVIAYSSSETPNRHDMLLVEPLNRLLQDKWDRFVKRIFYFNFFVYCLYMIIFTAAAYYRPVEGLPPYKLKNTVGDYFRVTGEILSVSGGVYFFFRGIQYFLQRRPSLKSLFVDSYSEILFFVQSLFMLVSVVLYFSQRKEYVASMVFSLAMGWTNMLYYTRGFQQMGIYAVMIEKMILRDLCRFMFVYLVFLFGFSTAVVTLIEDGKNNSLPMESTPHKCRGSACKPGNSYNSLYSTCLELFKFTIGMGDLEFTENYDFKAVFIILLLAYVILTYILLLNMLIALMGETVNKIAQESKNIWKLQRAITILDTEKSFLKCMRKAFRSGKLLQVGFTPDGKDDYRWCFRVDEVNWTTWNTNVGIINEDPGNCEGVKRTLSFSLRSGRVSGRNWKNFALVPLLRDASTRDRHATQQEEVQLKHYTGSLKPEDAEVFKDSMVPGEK
T1 sequence (P20236 29-493): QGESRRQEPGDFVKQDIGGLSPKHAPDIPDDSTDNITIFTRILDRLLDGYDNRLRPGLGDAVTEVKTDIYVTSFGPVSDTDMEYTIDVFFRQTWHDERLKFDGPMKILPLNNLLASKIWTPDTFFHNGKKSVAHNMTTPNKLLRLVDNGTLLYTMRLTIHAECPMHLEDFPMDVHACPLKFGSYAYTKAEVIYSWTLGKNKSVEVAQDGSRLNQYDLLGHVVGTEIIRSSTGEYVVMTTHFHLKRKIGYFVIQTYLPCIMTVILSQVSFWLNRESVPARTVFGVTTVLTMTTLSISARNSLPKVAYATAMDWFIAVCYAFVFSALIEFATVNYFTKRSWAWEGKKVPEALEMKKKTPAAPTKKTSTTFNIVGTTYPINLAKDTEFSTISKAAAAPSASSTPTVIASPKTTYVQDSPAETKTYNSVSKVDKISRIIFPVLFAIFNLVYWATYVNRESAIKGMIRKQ
T1 sequence (P63138 25-474 limits assumed): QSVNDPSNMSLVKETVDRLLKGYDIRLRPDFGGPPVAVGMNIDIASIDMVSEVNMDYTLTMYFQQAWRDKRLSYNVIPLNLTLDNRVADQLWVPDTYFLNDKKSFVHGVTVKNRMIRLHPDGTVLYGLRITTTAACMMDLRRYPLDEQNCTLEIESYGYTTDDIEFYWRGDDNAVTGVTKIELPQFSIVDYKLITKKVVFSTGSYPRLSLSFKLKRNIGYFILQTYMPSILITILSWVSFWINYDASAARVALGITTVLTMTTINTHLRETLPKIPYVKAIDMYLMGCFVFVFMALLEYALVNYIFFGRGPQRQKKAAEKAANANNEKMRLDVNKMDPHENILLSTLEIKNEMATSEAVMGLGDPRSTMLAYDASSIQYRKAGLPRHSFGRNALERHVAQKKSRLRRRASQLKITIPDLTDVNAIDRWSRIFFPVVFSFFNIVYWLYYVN
Sequence of α2β2 GABAA receptors (P23576 29-451): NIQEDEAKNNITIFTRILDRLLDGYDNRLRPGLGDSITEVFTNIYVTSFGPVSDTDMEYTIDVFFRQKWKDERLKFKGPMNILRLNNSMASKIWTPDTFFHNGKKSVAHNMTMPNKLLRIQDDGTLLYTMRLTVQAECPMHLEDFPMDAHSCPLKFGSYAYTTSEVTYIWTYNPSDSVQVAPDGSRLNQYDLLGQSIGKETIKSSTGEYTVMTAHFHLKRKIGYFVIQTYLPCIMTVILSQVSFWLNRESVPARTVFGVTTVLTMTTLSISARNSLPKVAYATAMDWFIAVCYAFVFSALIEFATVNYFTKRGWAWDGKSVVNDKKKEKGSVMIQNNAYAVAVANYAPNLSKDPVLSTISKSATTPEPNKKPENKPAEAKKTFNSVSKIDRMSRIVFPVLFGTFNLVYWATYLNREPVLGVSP
Sequence of α2β2 GABAA receptors (P63138 25-474 limits assumed): as the sequence (P63138 25-474 limits assumed) above
Sequence of α5β2 GABAA receptors (P19969 26-464): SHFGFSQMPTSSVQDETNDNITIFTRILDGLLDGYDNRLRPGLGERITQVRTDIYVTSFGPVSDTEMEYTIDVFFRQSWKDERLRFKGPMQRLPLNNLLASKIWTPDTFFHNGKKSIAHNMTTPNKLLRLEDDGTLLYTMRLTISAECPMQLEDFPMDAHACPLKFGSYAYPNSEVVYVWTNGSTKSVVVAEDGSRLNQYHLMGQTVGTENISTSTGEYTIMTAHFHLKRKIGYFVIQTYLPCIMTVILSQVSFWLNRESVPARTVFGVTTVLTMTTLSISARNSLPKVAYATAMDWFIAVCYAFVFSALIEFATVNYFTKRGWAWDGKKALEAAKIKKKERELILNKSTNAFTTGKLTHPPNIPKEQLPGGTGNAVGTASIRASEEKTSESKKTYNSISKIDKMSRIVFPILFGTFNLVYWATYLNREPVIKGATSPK
Sequence of α5β2 GABAA receptors (P63138 25-474 limits assumed): as the sequence (P63138 25-474 limits assumed) above
Sequence of α1β2 GABAA receptors (P62813 28-455): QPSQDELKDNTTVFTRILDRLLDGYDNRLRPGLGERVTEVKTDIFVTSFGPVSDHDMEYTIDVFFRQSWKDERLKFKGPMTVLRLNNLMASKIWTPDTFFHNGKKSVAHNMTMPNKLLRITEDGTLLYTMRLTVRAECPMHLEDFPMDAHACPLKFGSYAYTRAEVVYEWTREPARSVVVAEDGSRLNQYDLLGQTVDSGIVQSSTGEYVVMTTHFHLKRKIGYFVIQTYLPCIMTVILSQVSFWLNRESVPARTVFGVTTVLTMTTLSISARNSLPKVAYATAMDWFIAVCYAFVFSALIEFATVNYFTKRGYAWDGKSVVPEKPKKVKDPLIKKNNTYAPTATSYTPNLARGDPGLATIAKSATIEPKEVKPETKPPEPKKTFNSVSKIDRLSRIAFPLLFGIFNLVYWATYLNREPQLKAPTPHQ
Sequence of α1β2 GABAA receptors (P63138 25-474 limits assumed): as the sequence (P63138 25-474 limits assumed) above
Sequence of α1β1 GABAA receptors (P62813 28-455): as the sequence (P62813 28-455) above
Sequence of α1β1 GABAA receptors (P15431 26-474): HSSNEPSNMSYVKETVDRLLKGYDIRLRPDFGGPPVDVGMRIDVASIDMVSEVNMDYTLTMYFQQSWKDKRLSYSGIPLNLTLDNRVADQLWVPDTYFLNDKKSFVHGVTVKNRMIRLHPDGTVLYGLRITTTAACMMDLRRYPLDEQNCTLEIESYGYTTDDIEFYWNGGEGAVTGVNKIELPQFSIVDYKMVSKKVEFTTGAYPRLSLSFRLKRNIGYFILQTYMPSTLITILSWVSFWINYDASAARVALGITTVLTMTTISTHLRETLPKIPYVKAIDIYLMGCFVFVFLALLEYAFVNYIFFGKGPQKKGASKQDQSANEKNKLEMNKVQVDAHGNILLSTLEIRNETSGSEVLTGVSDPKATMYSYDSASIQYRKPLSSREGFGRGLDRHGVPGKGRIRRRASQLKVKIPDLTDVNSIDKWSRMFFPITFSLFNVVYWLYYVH
Sequence of α1β3 GABAA receptors (P62813 28-455): as the sequence (P62813 28-455) above
Sequence of α1β3 GABAA receptors (P63079 26-473): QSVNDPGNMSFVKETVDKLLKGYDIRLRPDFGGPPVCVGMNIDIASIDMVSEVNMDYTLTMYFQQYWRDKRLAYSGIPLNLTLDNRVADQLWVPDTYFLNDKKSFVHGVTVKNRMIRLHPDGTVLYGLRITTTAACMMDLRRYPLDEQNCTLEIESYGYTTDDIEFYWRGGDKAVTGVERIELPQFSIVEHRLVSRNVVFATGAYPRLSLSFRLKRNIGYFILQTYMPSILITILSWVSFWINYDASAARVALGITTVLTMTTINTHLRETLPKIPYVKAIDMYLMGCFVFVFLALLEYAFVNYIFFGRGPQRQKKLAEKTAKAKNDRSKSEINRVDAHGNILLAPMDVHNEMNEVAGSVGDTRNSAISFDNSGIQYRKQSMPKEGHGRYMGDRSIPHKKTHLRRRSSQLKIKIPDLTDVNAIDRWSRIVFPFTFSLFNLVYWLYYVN
Sequence of α1β2γ2S GABAA receptors (P62813 28-455): as the sequence (P62813 28-455) above
Sequence of α1β2γ2S GABAA receptors (P63138 25-474 limits assumed): as the sequence (P63138 25-474 limits assumed) above
Sequence of α1β2γ2S GABAA receptors (P18508 39-466 partner): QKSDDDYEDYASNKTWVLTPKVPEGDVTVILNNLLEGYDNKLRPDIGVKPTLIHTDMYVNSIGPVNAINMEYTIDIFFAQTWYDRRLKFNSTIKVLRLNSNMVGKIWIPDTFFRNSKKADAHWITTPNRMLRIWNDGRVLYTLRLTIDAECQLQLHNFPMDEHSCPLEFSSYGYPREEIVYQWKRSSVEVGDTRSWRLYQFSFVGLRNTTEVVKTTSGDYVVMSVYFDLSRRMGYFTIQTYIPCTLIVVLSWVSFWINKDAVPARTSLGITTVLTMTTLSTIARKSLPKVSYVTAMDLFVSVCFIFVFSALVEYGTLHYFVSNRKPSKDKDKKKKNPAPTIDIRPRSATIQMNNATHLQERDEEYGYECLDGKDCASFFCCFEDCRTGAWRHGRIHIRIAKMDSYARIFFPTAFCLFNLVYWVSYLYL

- IGABA,max in the presence of compound [2]: 123 ± 3%
- EC50 [4]: 48.3 ± 7.3 µM
- Emax [4, 15]: 332 ± 64%
- Hill coefficient (nH) ([4]; α1β3, GABA EC3–7): 1.5 ± 0.3
- EC50 [5]: 59.6 ± 12.3 µM
- Emax [5, 15]: 375 ± 51%
- Hill coefficient (nH) ([5]; α3β2, GABA EC3–7): 1.4 ± 0.2
- EC50 [6]: 50 ± 7.9 µM
- Emax [6, 15]: 271 ± 36%
- Hill coefficient (nH) ([6]; α1β2, GABA EC3–7): 1.5 ± 0.3
- EC50 [8]: 42.8 ± 17.6 µM
- Emax [8, 15]: 248 ± 48%
- Hill coefficient (nH) ([8]; α2β2, GABA EC3–7): 1.9 ± 0.5
- EC50 [9]: 57.6 ± 4.2 µM
- Emax [9, 15]: 171 ± 22%
- Hill coefficient (nH) ([9]; α1β1, GABA EC3–7): 1.4 ± 0.2
- EC50 [12]: 47.5 ± 17.9 µM
- Emax [12, 15]: 136 ± 22%
- Hill coefficient (nH) ([12]; α5β2, GABA EC3–7): 1.7 ± 0.4
- Body temperature ([13]; 10 mg/kg bodyweight i.p.): 34.86 ± 0.29 °C
- Body temperature ([13]; 30 mg/kg bodyweight i.p.): 30.37 ± 0.84 °C
- EC50 [14]: 33.3 ± 0.1 µM
- Hill coefficient of TRPV1 activation ([14]; 3–300 μM): 4.1 ± 0.1
- Activation of TRPV1 receptors (inward currents) ([14]; oocytes expressing TRPV1, up to 300 μM): induced marked inward currents
Structure (SMILES): O=C(/C=C/C=C/c1ccc2c(c1)OCO2)N1CCCCC1 [Piperine, 1-piperoylpiperidine]
- Time spent in the open arms (OA) in % of total time (EPM) ([1]; 0.1 mg/kg bodyweight i.p., vs saline-treated control): did not significantly differ
- Time spent in the open arms (OA) in % of total time (EPM) ([1]; 0.3 mg/kg bodyweight i.p., 30 min before test, control 28.6 ± 2.1%): 43.0 ± 4.2%
- Effect on ambulation (EPM total distance) ([1]; 1 mg/kg bodyweight i.p.): significantly reduced ambulation
- Time spent in the open arms (OA) in % of total time (EPM) ([1]; 1 mg/kg bodyweight i.p., 30 min before test, control 28.6 ± 2.1%): 45.7 ± 6.3%
- Number of closed arm (CA) entries (EPM) ([1]; doses ≥0.3 mg/kg bodyweight i.p.): dropped significantly
- Seizure threshold (PTZ dose) ([3]; 3 mg/kg bodyweight i.p.): 46.2 ± 5.4 mg/kg bodyweight PTZ
- Seizure threshold (PTZ dose) ([3]; 30 mg/kg bodyweight i.p.): 30.3 ± 3.4 mg/kg bodyweight PTZ
- Effect on seizure threshold ([3]; doses below 3 mg/kg bodyweight i.p.): did not affect seizure threshold
- Vasodilatory effects during PTZ tail-vein infusion ([3]; doses of 10–30 mg/kg, data not shown): observed vasodilatory effects
- Total distance travelled (OF) ([7]; 30 mg/kg bodyweight i.p., 30 min before test, 10 min test, control 39.3 ± 1.9 m): 21.0 ± 3.7 m
- Reduction of ambulation compared to control (OF) ([7]; 30 mg/kg i.p.): approximately 50%
- Doses with significant reduction of ambulation (OF) ([7]; i.p., 30 min before test): ≥ 3 mg/kg bodyweight
- EC50 [10]: 52.4 ± 9.4 µM
- IGABA,max [10]: 302 ± 27%
- Activation of GABAA receptors in the absence of GABA [11]: Neither piperine nor SCT-66 (up to 300 μM) activated GABAA receptors
